Results from ChEMBL document CHEMBL1159036, “Design and synthesis of selective inhibitors of placental alkaline phosphatase” (Bioorg Med Chem, 2010).
pIC50: −log10 of the molar value.

What was measured:
[1] = Selectivity ratio of IC50 for IAP to IC50 for PLAP
[2] = target: T1, Alkaline phosphatase, tissue-nonspecific isozyme (Homo sapiens, UniProt P05186); experiment: Inhibition of TNAP by analogous luminescence assay
T1 sequence (P05186 whole entry): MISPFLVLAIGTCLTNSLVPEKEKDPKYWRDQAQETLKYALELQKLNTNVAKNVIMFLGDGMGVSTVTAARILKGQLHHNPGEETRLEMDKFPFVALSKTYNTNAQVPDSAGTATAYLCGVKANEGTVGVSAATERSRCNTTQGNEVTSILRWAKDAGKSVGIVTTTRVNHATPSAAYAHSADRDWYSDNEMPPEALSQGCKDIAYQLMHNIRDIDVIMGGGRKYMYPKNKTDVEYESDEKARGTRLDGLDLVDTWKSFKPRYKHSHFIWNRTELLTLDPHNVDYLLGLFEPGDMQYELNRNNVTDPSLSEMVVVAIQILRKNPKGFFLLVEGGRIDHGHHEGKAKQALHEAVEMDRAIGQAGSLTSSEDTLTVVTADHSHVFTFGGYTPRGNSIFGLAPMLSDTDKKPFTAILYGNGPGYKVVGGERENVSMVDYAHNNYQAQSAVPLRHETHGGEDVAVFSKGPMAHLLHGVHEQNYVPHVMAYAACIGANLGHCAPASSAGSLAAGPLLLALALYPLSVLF

[3] = target: Intestinal-type alkaline phosphatase (Homo sapiens, UniProt P09923); experiment: Inhibition of IAP by analogous luminescence assay
Chain of Intestinal-type alkaline phosphatase (P09923 whole entry): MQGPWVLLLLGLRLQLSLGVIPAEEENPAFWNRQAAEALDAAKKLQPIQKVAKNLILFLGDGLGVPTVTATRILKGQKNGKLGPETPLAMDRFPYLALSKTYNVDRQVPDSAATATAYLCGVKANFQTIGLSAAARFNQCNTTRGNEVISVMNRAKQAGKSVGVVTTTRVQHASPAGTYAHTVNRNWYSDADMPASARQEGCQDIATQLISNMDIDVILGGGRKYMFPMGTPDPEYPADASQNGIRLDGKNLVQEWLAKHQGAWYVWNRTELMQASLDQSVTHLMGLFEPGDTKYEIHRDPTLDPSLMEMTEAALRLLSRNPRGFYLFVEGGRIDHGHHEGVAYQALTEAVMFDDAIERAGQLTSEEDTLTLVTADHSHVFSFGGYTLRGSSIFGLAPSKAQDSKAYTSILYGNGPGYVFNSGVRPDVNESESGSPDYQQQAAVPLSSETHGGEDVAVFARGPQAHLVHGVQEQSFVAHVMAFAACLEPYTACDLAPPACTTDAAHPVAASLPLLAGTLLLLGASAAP

[4] = Selectivity ratio of IC50 for TNAP to IC50 for PLAP
[5] = target: Alkaline phosphatase, germ cell type (Homo sapiens, UniProt P10696); experiment: Inhibition of GCAP by analogous luminescence assay
Chain of Alkaline phosphatase, germ cell type (P10696 whole entry): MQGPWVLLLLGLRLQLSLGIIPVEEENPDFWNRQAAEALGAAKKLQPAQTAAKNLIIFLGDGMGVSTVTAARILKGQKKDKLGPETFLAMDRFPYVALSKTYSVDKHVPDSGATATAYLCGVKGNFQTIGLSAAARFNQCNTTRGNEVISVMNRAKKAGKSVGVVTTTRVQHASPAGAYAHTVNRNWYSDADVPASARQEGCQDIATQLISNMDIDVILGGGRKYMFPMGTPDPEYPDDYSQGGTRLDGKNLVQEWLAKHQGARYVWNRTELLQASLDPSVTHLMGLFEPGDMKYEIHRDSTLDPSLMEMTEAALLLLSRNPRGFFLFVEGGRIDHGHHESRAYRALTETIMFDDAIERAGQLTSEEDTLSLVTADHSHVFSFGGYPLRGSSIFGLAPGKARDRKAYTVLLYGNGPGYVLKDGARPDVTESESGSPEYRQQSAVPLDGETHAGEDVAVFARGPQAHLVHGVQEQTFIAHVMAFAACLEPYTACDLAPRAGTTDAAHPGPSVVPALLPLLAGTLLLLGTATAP
In short: (§1)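 GCAP and PLAP IC50s were measured together in dose-response runs on a separate occasion, using enzyme concentrations that differed from those of the main assays.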

[6] = Selectivity ratio of IC50 for GCAP to IC50 for PLAP; in short: as §1

| Compound | pIC50 [2] | pIC50 [3] | other results |
| --- | --- | --- | --- |
| Cc1cnn(CC(=O)c2ccc(O)c(O)c2)c1 | < 4.00 | – | Ratio IC50 [1]: 25 |
| O=C(Cn1cnnc1)c1ccc(O)c(O)c1 | < 4.00 | – | – |
| N=C(N)NCCCC[C@H](N)C(=O)O | – | < 5.30 | – |
| Cc1cn(CC(=O)c2ccc(O)c(O)c2)cn1 | 4.39 | – | Ratio IC50 [4]: 7 |
| Cc1cc(C)nc(SCC(=O)c2ccc(O)c(O)c2)n1 | – | – | pIC50 [5]: 6.22 |
| Cn1c(=O)c2[nH]cnc2n(C)c1=O [THEOPHYLLINE] | – | < 5.30 | – |
| CC(C)NCC(=O)c1ccc(O)c(O)c1 | < 4.00 | – | – |
| Cc1nccn1CC(=O)c1ccc(O)c(O)c1 | 4.11 | – | pIC50 [5]: 4.52 |
| Cc1cc2ncn(CC(=O)c3ccc(O)c(O)c3)c2cc1C | < 4.00 | – | – |
| O=C(Cn1cnc(Br)c1)c1ccc(O)c(O)c1 | 4.32 | – | – |
| COc1ccc(-n2nnnc2SCC(=O)c2ccc(O)c(O)c2)cc1 | 5.10 | – | – |
| N[C@@H](Cc1c[nH]c2ccccc12)C(=O)O [TRYPTOPHAN] | – | < 5.30 | – |
| O=C(Cn1ccnc1-c1ccccc1)c1ccc(O)c(O)c1 | < 4.00 | – | – |
| O=C(Cn1ccnc1)c1ccc(O)c(O)c1 | < 4.00 | – | Ratio IC50 [4]: > 32; pIC50 [5]: 5.92; Ratio IC50 [1]: 15; Ratio IC50 [6]: 0.6 |
| CCc1nccn1CC(=O)c1ccc(O)c(O)c1 | < 4.00 | < 4.00 | Ratio IC50 [4]: > 27; pIC50 [5]: 5.77; Ratio IC50 [1]: > 24; Ratio IC50 [6]: 2.1 |
| c1ccc([C@H]2CN3CCSC3=N2)cc1 [LEVAMISOLE] | – | < 5.30 | – |
| O=C(Cn1cnc2ccccc21)c1ccc(O)c(O)c1 | 4.74 | – | pIC50 [5]: 5.57 |
| O=C(CNc1nc2ccccc2[nH]1)c1ccc(O)c(O)c1 | 4.03 | – | pIC50 [5]: 5.21; Ratio IC50 [6]: 0.7 |
| CC(C)C[C@H](N)C(N)=O [LEUCINE AMIDE] | – | < 5.30 | – |
| Cc1nc2ccccc2n1CC(=O)c1ccc(O)c(O)c1 | 4.58 | < 4.00 | pIC50 [5]: 5.03 |
| CC(C)C[C@H](N)C(=O)O [LEUCINE] | – | < 5.30 | – |
| N[C@@H](Cc1ccccc1)C(=O)O [PHENYLALANINE] | – | < 5.30 | – |
| Cc1nc(Br)cn1CC(=O)c1ccc(O)c(O)c1 | 5.06 | – | Ratio IC50 [4]: 1.7 |
| COc1ccc2c(c1OC)C(=O)OC2CC(=O)c1ccc(O)c(O)c1 (configuration not stated) | 4.53 | – | – |
